The results in this text go back to ChEMBL document CHEMBL1124388, “Cardiotonic agents. 1-Methyl-7-(4-pyridyl)-5,6,7,8-tetrahydro-3 (2H)-isoquinolinones and related compounds. Synthesis and activity” (J Med Chem, 1989).

For test [1], the species on record is Canis familiaris. In words: Positive inotropic effects in the propranolol induced heart failure model in the dog. The test is classed as functional, Canis lupus familiaris. The method, boiled down:
(§1)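 Pentobarbital-anesthetized (30 mg/kg iv) mongrel dogs, 8–12 kg, either sex. Heart failure induced by propranolol, 4 mg/kg iv bolus then 0.1 mg/kg/min infusion. About 20 min later, compound given cumulatively into the femoral vein, one dose-response curve per animal. LV dp/dt max read by electronic differentiator. ED100 is the dose restoring pre-propranolol LV dp/dt max, taken from log dose-response. Highest dose tested 10 mg/kg. Three experiments unless stated.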

Test [2] relates to Canis familiaris. Nature of the test: Positive inotropic effects in the propranolol induced heart failure model in the dog; Inactive at 10 mg/kg. The test is classed as functional, organism-based. More on the design: dose 10 mg/kg. Conditions: Canis lupus familiaris. In a few lines:
as §1

The species entered for test [3] is Canis lupus familiaris. In words: Relative inhibition of canine PDE1 and PDE 3.
The target in test [4] is Phosphodiesterase 1 (Canis familiaris). In words: Inhibition of canine Phosphodiesterase 1(PDE 1).
Test [5] has as its target Phosphodiesterase 3 (Canis familiaris). Nature of the test: Inhibition of canine Phosphodiesterase III (PDE 3).

Activity calls are given as the source filed them. No cut-off for these calls is given here.

With `CCC(=O)c1c(O)nc(C)c2c1CCC(c1ccncc1)C2` (centres undefined), the ED100 in test [1] was determined as 4 mg/kg.

Consider `Cc1nc(O)c([N+](=O)[O-])c2c1CC(c1ccncc1)CC2` (centres undefined), for which the ED100 in test [1] was 0.1 mg/kg.

Consider `CCCCc1nc(O)c(C(C)=O)c2c1CC(c1ccncc1)CC2` (centres undefined), for which the ED100 result in test [2] is “inactive”.

For `Cc1nc(O)c(C(N)=O)c2c1CC(c1ccncc1)CC2` (centres undefined), in test [2], the ED100 entry is “inactive”.

`Cc1nc(O)c(C#N)c2c1CCCC2C` (centres undefined) had an ED100 in test [1] of 2 mg/kg.

Turning to `COc1ccc(C2CCc3c(C#N)c(O)nc(C)c3C2)cc1` (centres undefined), in test [1], the ED100 is 0.3 mg/kg.

For orientation: IC50 means the concentration that inhibits the measured activity by half. As for `CC(=O)c1c(O)nc(C)c2c1CCC(c1ccncc1)C2` (centres undefined), in test [3], the Ratio turned out to be 273. Moreover, the concentration for half-maximal inhibition (IC50) in test [4] stood at 409 µM; in test [5] it was 1.5 µM. Moreover, in test [1], the ED100 amounted to 0.1 mg/kg.

As to `N#Cc1c(O)ncc2c1CCCC2`, in test [2], the ED100 entry is “inactive”.

Turning to `Cc1nc(O)c(C#N)c2c1CC(C)CC2` (centres undefined), the ED100 in test [1] came out at 0.3 mg/kg.

In test [1], `Cc1nc(O)c(C#N)c2c1CC(c1ccncc1)CC2` (centres undefined) gave an ED100 of 0.1 mg/kg.

`CCc1nc(O)c(C(C)=O)c2c1CC(c1ccncc1)CC2` (centres undefined) showed an ED100 in test [1] of 0.3 mg/kg.

In turn, `Cc1nc(O)c(C)c2c1CC(c1ccncc1)CC2` (centres undefined) showed an ED100 in test [1] of 2 mg/kg.

For the compound `COCc1ccc(C2CCc3c(C#N)c(O)nc(C)c3C2)cc1` (centres undefined), the ED100 entry in test [2] is “inactive”.

As to `Cc1c(C#N)c(O)nc2c1CC(c1ccncc1)CC2` (centres undefined), the ED100 entry in test [2] was “inactive”.

For the compound `Cc1[nH]c(=O)c(C#N)cc1-c1ccncc1` [MILRINONE], the ED100 in test [1] was 0.1 mg/kg.

`CCC1CCc2c(C#N)c(O)nc(C)c2C1` (centres undefined) returned an ED100 in test [1] of 1 mg/kg.

For the compound `CCc1c(O)nc(C)c2c1CCC(c1ccncc1)C2` (centres undefined), in test [1], the ED100 was determined as 0.02 mg/kg.

As to `Cc1c2c(c(C#N)c(=O)n1C)CCC(C)C2` (centres undefined), in test [2], the ED100 result is “inactive”.

Compound `Cc1nc(O)c(C#N)c2c1CCCC2` came in with an ED100 in test [1] of 3 mg/kg.

Compound `CCCc1c(O)nc(C)c2c1CCC(c1ccncc1)C2` (centres undefined) yielded an ED100 in test [1] of 0.3 mg/kg.

`Cc1nc(O)c(C#N)c2c1CCC(C)C2` (centres undefined) came in with an ED100 in test [1] of 1 mg/kg.

Turning to `Cc1nc(O)c(C#N)c2c1CCC(c1ccncc1)C2` (centres undefined), the ED100 entry in test [2] was “inactive”.

`Cc1c(C#N)c(O)nc2c1CCCC2`: the ED100 result in test [2] is “inactive”.

With `Cc1nc(O)c(C#N)c2c1CC(C(C)(C)C)CC2` (centres undefined), the ED100 result in test [2] is “inactive”.

Compound `Cc1nc(O)c(C#N)c2c1C(C)CCC2` (centres undefined) showed an ED100 in test [1] of 3 mg/kg.

`Cc1nc(O)cc2c1CC(c1ccncc1)CC2` (centres undefined) had an ED100 in test [1] of 0.3 mg/kg.

With `Cc1c(C#N)c(O)nc2c1CC(C)CC2` (centres undefined), in test [2], the ED100 entry is “inactive”.

With `Cc1nc(O)c(C#N)c2c1CC(c1cccnc1)CC2` (centres undefined), the ED100 in test [1] is 0.1 mg/kg.

With `Cc1nc(O)c(C(=O)c2ccccc2)c2c1CC(c1ccncc1)CC2` (centres undefined), in test [2], the ED100 entry was “inactive”.

Regarding `CCCc1nc(O)c(C#N)c2c1CCCC2`, the ED100 result in test [2] is “inactive”.

As to `Cc1nc(O)c(C#N)c2c1CC(c1ccc(N(C)C)cc1)CC2` (centres undefined), the ED100 entry in test [2] is “inactive”.

As for `Cc1nc(O)c(C#N)c2c1CC(c1ccc(CN(C)C)cc1)CC2` (centres undefined), the ED100 result in test [2] is “inactive”.

In the case of `Cc1nc(O)c(C#N)c2c1CC(c1ccccn1)CC2` (centres undefined), the ED100 in test [1] was found to be 0.3 mg/kg.

`Cc1nc(O)c(N)c2c1CC(c1ccncc1)CC2` (centres undefined) yielded an ED100 in test [1] of 0.2 mg/kg.

Regarding `CCCCOC1CCc2c(C#N)c(O)nc(C)c2C1` (centres undefined), in test [2], the ED100 entry is “inactive”.

In turn, `Cc1nc(O)c(C#N)c2c1CC(c1ccccc1)CC2` (centres undefined) returned an ED100 in test [1] of 0.1 mg/kg.

As for `Cc1nc(O)c(C=O)c2c1CC(c1ccncc1)CC2` (centres undefined), the ED100 entry in test [2] is “inactive”.

Consider `COC1CCc2c(C#N)c(O)nc(C)c2C1` (centres undefined), for which, in test [1], the ED100 is 1 mg/kg.

In the case of `COC1CCc2nc(O)c(C#N)c(C)c2C1` (centres undefined), the ED100 result in test [2] is “inactive”.

Consider `CCCC(=O)c1c(O)nc(C)c2c1CCC(c1ccncc1)C2` (centres undefined), for which the ED100 result in test [2] was “inactive”.

For `CC(=O)c1c(O)nc2c(c1C)CC(c1ccncc1)CC2` (centres undefined), the ED100 result in test [2] was “inactive”.
